Data on 5 compounds can be found in ChEMBL document CHEMBL3272047, “3-N-Substituted aminomethyl derivatives of rifamycin SV. A convenient method of synthesis, cyclization of certain derivatives, and anticellular and antiviral activities of several derivatives” (J Med Chem, 1977).

The test system of data set [1] is Moloney murine sarcoma virus. In words: Antiviral activity against Moloney murine sarcoma virus infected in mouse 3T3-FL cells assessed as inhibition of cellular focal transformation at highest nontoxic concentration after 5 days by microscopic analysis relative to control. The class given is functional. The essentials:
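3T3FL cells seeded 1×10^5/dish in McCoy's 5A with 10% fetal calf serum, incubated overnight, primed with 25 µg/mL DEAE-dextran 20 min at room temperature, infected with ~100 FFU Moloney MSV (1 h adsorption, 37 °C); drug medium (0.25% Me2SO final) added, 5 days 37 °C without medium change; foci counted microscopically versus parallel control cultures.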

Data set [2] is described as follows: Cytotoxicity against mouse 3T3-FL cells after 24 to 120 hrs. The class given is cell-based. Conditions: read-out: MNTD>75. The essentials:
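Uninfected 3T3 cells exposed to drug (0.25% Me2SO final, matched controls); triplicate plates counted at 24, 48, 96 and 120 h to build growth curves. Highest nontoxic level defined as logarithmic growth rate ≥75% of untreated and total growth after 5 days ≥75% of control.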

As for `CNCc1c2c(O)c3c(O)c(C)c4c(c3c1O)C(=O)[C@@](C)(O/C=C/[C@H](OC)[C@@H](C)[C@@H](OC(C)=O)[C@H](C)[C@H](O)[C@H](C)[C@@H](O)[C@@H](C)/C=C/C=C(/C)C(=O)N2)O4`, the “inhibition (INH)” value in data set [1] is on record as 14%. The MNTC in data set [2] was 1400 nM.

For the compound `CCCNCc1c2c(O)c3c(O)c(C)c4c(c3c1O)C(=O)[C@@](C)(O/C=C/[C@H](OC)[C@@H](C)[C@@H](OC(C)=O)[C@H](C)[C@H](O)[C@H](C)[C@@H](O)[C@@H](C)/C=C/C=C(/C)C(=O)N2)O4`, in data set [1], the “inhibition (INH)” value came to 10%. Also, the MNTC in data set [2] was determined as 1300 nM.

For the compound `CO[C@H]1/C=C/O[C@@]2(C)Oc3c(C)c(O)c4c(O)c(c(CN)c(O)c4c3C2=O)NC(=O)/C(C)=C\C=C\[C@H](C)[C@H](O)[C@@H](C)[C@@H](O)[C@@H](C)[C@H](OC(C)=O)[C@@H]1C`, the “inhibition (INH)” value in data set [1] is listed as 0%. Further, the MNTC in data set [2] is 1400 nM.

Turning to `CO[C@H]1/C=C/O[C@@]2(C)Oc3c(C)c(O)c4c(O)c5c(c(O)c4c3C2=O)CN(C)C(=N5)/C(C)=C\C=C\[C@H](C)[C@H](O)[C@@H](C)[C@@H](O)[C@@H](C)[C@H](OC(C)=O)[C@@H]1C`, the “inhibition (INH)” value in data set [1] is 0%. For the same compound, the MNTC in data set [2] was 1400 nM.

For `CO[C@H]1/C=C/O[C@@]2(C)Oc3c(C)c(O)c4c(O)c5c(c(O)c4c3C2=O)CNC(=N5)/C(C)=C\C=C\[C@H](C)[C@H](O)[C@@H](C)[C@@H](O)[C@@H](C)[C@H](OC(C)=O)[C@@H]1C`, in data set [1], the “inhibition (INH)” value was found to be 26%. Besides, the MNTC in data set [2] is 1400 nM.
